Data reported in ChEMBL document CHEMBL1134346, “Labeling and evaluation of N-[11C]methylated quinoline-2-carboxamides as potential radioligands for visualization of peripheral benzodiazepine receptors” (J Med Chem, 2001).

Organism: Rattus norvegicus
Test: Tissue (muscle) distribution in Albino male CD rats after 30 minutes expressed as percent of injected dose per gram of organ.
Format: ADME, organism-based
Conditions: in vivo, 0.5 h
Procedure, shortened: (§1)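 Male albino CD rats (225-250 g) received the 11C-labelled radioligand in saline by tail-vein injection. Three rats per time point were decapitated under light ether anaesthesia at 5, 15, 30, 60 or 90 min. Blood was collected heparinized and plasma separated by centrifugation. The pituitary was dissected from the brain. Lung, liver (three-lobe pieces) and right deltoid muscle were sampled, washed in cold saline, gamma-counted and weighed. Results are %I.D./g.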

| I.D./g | SMILES |
| --- | --- |
| 0.16% | CCC(C)N(C)C(=O)c1nc2ccccc2c(-c2ccccc2)c1C (stereo not given) |

Organism: Rattus norvegicus
Test: Tissue (cortex) distribution in Albino male CD rats after 60 minutes expressed as percent of injected dose per gram of organ.
Format: ADME, organism-based
Conditions: in vivo, 1 h
Procedure, shortened: (§2)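 Radioligand given in saline into tail vein of male albino CD rats (225-250 g); 100-200 µCi per animal, 1-2 Ci/µmol at injection depending on radioligand. Three rats per time point were decapitated under light ether anaesthesia. Blood, plasma, brain regions and washed organs were weighed and gamma-counted. Uptake is %I.D./g tissue, mean ± SD.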

| I.D./g | SMILES |
| --- | --- |
| 0.04% | CCC(C)N(C)C(=O)c1nc2ccccc2c(-c2ccccc2)c1C (stereo not given) |

Target: Translocator protein (Rattus norvegicus) (UniProt P16257)
Test: Tissue (heart) concentration of radioactivity at 30 min post-injection into Albino male CD rats after pretreatment with cold PK 11195.
Format: functional
Conditions: not given
Procedure, shortened: (§3)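 Separate groups of five rats received tail-vein PK 11195 (1.4-1.6 mg; 5 mg/kg) in 30 µL DMSO:EtOH 1:1, or vehicle alone, immediately before iv radioligand (90-170 µCi in saline, 0.9-1 Ci/µmol). Rats were decapitated at 30 min and tissues gamma-counted; values are %I.D./g.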

Chain of Translocator protein (Rattus norvegicus) (P16257 whole entry, looked up): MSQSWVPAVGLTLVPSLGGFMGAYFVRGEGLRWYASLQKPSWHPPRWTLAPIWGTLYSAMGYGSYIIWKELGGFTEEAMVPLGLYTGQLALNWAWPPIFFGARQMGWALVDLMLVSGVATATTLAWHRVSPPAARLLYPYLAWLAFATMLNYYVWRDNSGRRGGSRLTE

| I.D./g | SMILES |
| --- | --- |
| < 0.13% | CCC(C)N(C)C(=O)c1nc2ccccc2c(-c2ccccc2)c1C (stereo not given) |

Organism: Rattus norvegicus
Test: Tissue (heart) concentration of radioactivity at 30 min post-injection into Albino male CD rats with vehicle.
Format: ADME, organism-based
Conditions: in vivo, 0.5 h
Procedure, shortened: as §3

| I.D./g | SMILES |
| --- | --- |
| 0.77% | CCC(C)N(C)C(=O)c1nc2ccccc2c(-c2ccccc2)c1C (stereo not given) |

Organism: Rattus norvegicus
Test: Tissue (muscle) distribution in Albino male CD rats after 60 minutes expressed as percent of injected dose per gram of organ.
Format: ADME, organism-based
Conditions: in vivo, 1 h
Procedure, shortened: as §1

| I.D./g | SMILES |
| --- | --- |
| 0.12% | CCC(C)N(C)C(=O)c1nc2ccccc2c(-c2ccccc2)c1C (stereo not given) |

Organism: Rattus norvegicus
Test: Tissue (pituitary) distribution in Albino male CD rats after 30 minutes expressed as percent of injected dose per gram of organ.
Format: ADME, organism-based, Pituitary gland
Conditions: in vivo, 0.5 h
Procedure, shortened: as §1

| I.D./g | SMILES |
| --- | --- |
| 0.24% | CCC(C)N(C)C(=O)c1nc2ccccc2c(-c2ccccc2)c1C (stereo not given) |

Organism: Rattus norvegicus
Test: Tissue (pituitary) distribution in Albino male CD rats after 5 minutes expressed as percent of injected dose per gram of organ.
Format: ADME, organism-based, Pituitary gland
Conditions: in vivo
Procedure, shortened: as §1

| I.D./g | SMILES |
| --- | --- |
| 0.22% | CCC(C)N(C)C(=O)c1nc2ccccc2c(-c2ccccc2)c1C (stereo not given) |

Organism: Rattus norvegicus
Test: Tissue (plasma) distribution in Albino male CD rats after 30 minutes expressed as percent of injected dose per gram of organ.
Format: ADME, organism-based
Conditions: in vivo, 0.5 h
Procedure, shortened: as §1

| I.D./g | SMILES |
| --- | --- |
| 0.03% | CCC(C)N(C)C(=O)c1nc2ccccc2c(-c2ccccc2)c1C (stereo not given) |

Organism: Rattus norvegicus
Test: Tissue (spleen) concentration of radioactivity at 30 min post-injection into Albino male CD rats with vehicle.
Format: ADME, organism-based
Conditions: in vivo, 0.5 h
Procedure, shortened: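 Blocking study in male albino CD rats, five per group. Immediately before the 11C radioligand (in saline, i.v. tail vein), rats received 30 µL tail-vein PK 11195 (5 mg/kg; 1.4-1.6 mg) in DMSO:EtOH 1:1, or vehicle. Rats were decapitated at 30 min. Tissues were dissected, washed, gamma-counted and weighed as in the biodistribution study. Results are %I.D./g.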

| I.D./g | SMILES |
| --- | --- |
| 0.56% | CCC(C)N(C)C(=O)c1nc2ccccc2c(-c2ccccc2)c1C (stereo not given) |

Organism: Rattus norvegicus
Test: Tissue (heart) distribution in Albino male CD rats after 15 minutes expressed as percent of injected dose per gram of organ.
Format: ADME, organism-based
Conditions: in vivo, 0.25 h
Procedure, shortened: as §2

| I.D./g | SMILES |
| --- | --- |
| 0.8% | CCC(C)N(C)C(=O)c1nc2ccccc2c(-c2ccccc2)c1C (stereo not given) |

Organism: Rattus norvegicus
Test: Tissue (heart) distribution in Albino male CD rats after 90 minutes expressed as percent of injected dose per gram of organ.
Format: ADME, organism-based
Conditions: in vivo, 1.5 h
Procedure, shortened: as §2

| I.D./g | SMILES |
| --- | --- |
| 1.23% | CCC(C)N(C)C(=O)c1nc2ccccc2c(-c2ccccc2)c1C (stereo not given) |

Organism: Rattus norvegicus
Test: Tissue (intestine) distribution in Albino male CD rats after 60 minutes expressed as percent of injected dose per gram of organ.
Format: ADME, organism-based
Conditions: in vivo, 1 h
Procedure, shortened: as §2

| I.D./g | SMILES |
| --- | --- |
| 0.4% | CCC(C)N(C)C(=O)c1nc2ccccc2c(-c2ccccc2)c1C (stereo not given) |

Target: Translocator protein (Rattus norvegicus) (UniProt P16257)
Test: Tissue (kidney) concentration of radioactivity at 30 min post-injection into Albino male CD rats after pretreatment with cold PK 11195.
Format: functional, tissue-based
Conditions: not given
Procedure, shortened: as §3

| I.D./g | SMILES |
| --- | --- |
| < 0.16% | CCC(C)N(C)C(=O)c1nc2ccccc2c(-c2ccccc2)c1C (stereo not given) |

Organism: Rattus norvegicus
Test: Tissue (kidney) distribution in Albino male CD rats after 15 minutes expressed as percent of injected dose per gram of organ.
Format: ADME, organism-based
Conditions: in vivo, 0.25 h
Procedure, shortened: as §2

| I.D./g | SMILES |
| --- | --- |
| 0.6% | CCC(C)N(C)C(=O)c1nc2ccccc2c(-c2ccccc2)c1C (stereo not given) |

Organism: Rattus norvegicus
Test: Tissue (cerebellum) distribution in Albino male CD rats after 15 minutes expressed as percent of injected dose per gram of organ.
Format: ADME, organism-based
Conditions: in vivo, 0.25 h
Procedure, shortened: as §2

| I.D./g | SMILES |
| --- | --- |
| 0.08% | CCC(C)N(C)C(=O)c1nc2ccccc2c(-c2ccccc2)c1C (stereo not given) |

Organism: Rattus norvegicus
Test: Tissue (cerebellum) distribution in Albino male CD rats after 5 minutes expressed as percent of injected dose per gram of organ.
Format: ADME, organism-based
Conditions: in vivo
Procedure, shortened: as §2

| I.D./g | SMILES |
| --- | --- |
| 0.13% | CCC(C)N(C)C(=O)c1nc2ccccc2c(-c2ccccc2)c1C (stereo not given) |

Organism: Rattus norvegicus
Test: Tissue (cerebellum) distribution in Albino male CD rats after 90 minutes expressed as percent of injected dose per gram of organ.
Format: ADME, organism-based
Conditions: in vivo, 1.5 h
Procedure, shortened: as §2

| I.D./g | SMILES |
| --- | --- |
| 0.04% | CCC(C)N(C)C(=O)c1nc2ccccc2c(-c2ccccc2)c1C (stereo not given) |

Target: Translocator protein (Rattus norvegicus) (UniProt P16257)
Test: Tissue (cortex) concentration of radioactivity at 30 min post-injection into Albino male CD rats after pretreatment with cold PK 11195.
Format: functional
Conditions: not given
Procedure, shortened: as §3

| I.D./g | SMILES |
| --- | --- |
| > 0.04% | CCC(C)N(C)C(=O)c1nc2ccccc2c(-c2ccccc2)c1C (stereo not given) |

Target: Translocator protein (Rattus norvegicus) (UniProt P16257)
Test: Tissue (liver) concentration of radioactivity at 30 min post-injection into Albino male CD rats after pretreatment with cold PK 11195.
Format: functional, tissue-based
Conditions: not given
Procedure, shortened: as §3

| I.D./g | SMILES |
| --- | --- |
| < 0.56% | CCC(C)N(C)C(=O)c1nc2ccccc2c(-c2ccccc2)c1C (stereo not given) |

Organism: Rattus norvegicus
Test: Tissue (lung) distribution in Albino male CD rats after 15 minutes expressed as percent of injected dose per gram of organ.
Format: ADME, organism-based
Conditions: in vivo, 0.25 h
Procedure, shortened: as §1

| I.D./g | SMILES |
| --- | --- |
| 2.01% | CCC(C)N(C)C(=O)c1nc2ccccc2c(-c2ccccc2)c1C (stereo not given) |
